Where “and” joins values, the source holds several entries; their conditions need not be identical. Identical values can stand only once. Like-named read-outs stand apart in the source and are kept apart here. One block for each molecule: values may come before it.
Experiments:
[1] = Phase I open-label drug interaction PK study, arm B
[2] = Phase I open-label drug interaction PK study, arm A; conditions: for Cmax: in vivo
[3] = human, in vivo
[4] = cited from earlier work
[5] = Fasting lipid profile, calculated LDL-C; assay type: in vivo, healthy adult HIV-1 seronegative volunteers
How it was run: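 Healthy HIV-seronegative volunteers aged 18–60 (BMI 18–25, ≥50 kg) took pitavastatin with observed dosing on day 4. They then took EFV 600 mg (arm A, night) or DRV/ritonavir 800/100 mg (arm B, morning) on days 5–14, plus pitavastatin 2 mg on days 15–18. Fasting serum total cholesterol, triglycerides and HDL were measured enzymatically on days 0, 4, 14 and 18, and LDL-C was calculated by the Friedewald equation.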

[6] = human, in vivo; remark: listed apart in the source
[7] = coadministered with pitavastatin vs DRV/r alone, nonsignificant
[8] = pitavastatin 4 mg daily with DRV/r 800/100 mg, healthy volunteers
[9] = pitavastatin 4 mg once daily and lopinavir/r 400/100 mg twice a day, healthy volunteers

Increase in DRV mean AUC0-τ [1, 7]: 8% and < 10%
Increase in DRV mean Cmax [1, 7]: 3% and < 10%
DRV mean plasma concentrations, alone vs coadministered ([1]; with pitavastatin, Fig. 3B): remained similar
SMILES: CC(C)CN(C[C@@H](O)[C@H](Cc1ccccc1)NC(=O)O[C@H]1CO[C@H]2OCC[C@H]21)S(=O)(=O)c1ccc(N)cc1 [DRV, darunavir]

SMILES: O=C1Nc2ccc(Cl)cc2[C@@](C#CC2CC2)(C(F)(F)F)O1 [EFV, efavirenz]
EFV AUC0-τ, geometric mean ([2]; EFV 600 mg with pitavastatin 2 mg, day 18, N=14): 44400 ng·h/mL
EFV Tmax, median (IQR) ([2]; EFV only, day 14, N=14): 2.0 (0.9 to 3.0) h
Cmax ([2]; human): 3720 ng/mL
Cmax ([2]; human, 600 mg): 4150 ng/mL
AUC ([2]; human, plasma, oral, 600 mg): 49500 ng·h/mL
Tmax ([2]; human, plasma, oral, EFV Tmax, median (IQR), EFV with pitavastatin, day 18, N=14): 1.5 h
EFV AUC0-τ geometric mean ratio (90% CI) [3]: 0.90 (0.75 to 1.06)
EFV mean plasma concentrations, alone vs coadministered [3]: remained similar throughout the entire 24-hour PK period

SMILES: O=C(O)C[C@H](O)C[C@H](O)/C=C/c1c(C2CC2)nc2ccccc2c1-c1ccc(F)cc1 [Pitavastatin, pitavastatin]
Pitavastatin Tmax, median (IQR) [3]: 2.0 (0.9 to 3.0) h
Increase in pitavastatin AUC ([4]; combined with ritonavir-boosted atazanavir): 31%
Safety of concomitant administration ([4]; lopinavir/ritonavir in combination with pitavastatin): safe and well tolerated
Change in pitavastatin Cmax [4, 8]: minimal or no change
Reduction in pitavastatin AUC0-τ [4, 8]: 26%
Change of pitavastatin Cmax [4, 9]: unaffected
Reduction of pitavastatin AUC [4, 9]: ~ 20%
Change in mean LDL ([5]; day 0-4, pitavastatin only, arms A and B): decreased
Change in mean LDL ([5]; day 14 to day 18, pitavastatin and either EFV or DRV/r): decreased
Pitavastatin mean plasma concentrations, alone vs coadministered ([1]; with DRV/r, 24-hour PK period, Fig. 3A): similar

Pitavastatin lactone median Tmax [6]: 2.0 h
SMILES: O=C1C[C@H](O)C[C@@H](/C=C/c2c(C3CC3)nc3ccccc3c2-c2ccc(F)cc2)O1 [pitavastatin lactone]

SMILES: CC[C@H](C)C(=O)O[C@H]1C[C@H](O)C=C2C=C[C@H](C)[C@H](CC[C@@H](O)C[C@@H](O)CC(=O)O)[C@H]21 [pravastatin]
Decrease of statin AUC by EFV ([4]; coadministered with EFV): 40%
Increase of pravastatin AUC ([4]; coadministration with lopinavir/ritonavir): 33%
Reduction of pravastatin exposure ([4]; combined with nelfinavir or saquinavir): about 50%
Increase of pravastatin AUC ([4]; in the presence of DRV/r): 81%

— paper PMC4404408 (Journal of acquired immune deficiency syndromes (1999), 2014)
